Reference: PMC11516114 (Protein Science : A Publication of the Protein Society, 2024)
Like-named read-outs stand apart in the source and are kept apart here.

How the values were obtained:
wild-type HIF-2α PAS-B [1] = molecular target: T1, wild-type HIF-2α PAS-B (Homo sapiens, UniProt Q99814); experiment: Isothermal titration calorimetry; assay type: binding
Procedure, shortened: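 Human HIF-2α PAS-B (residues 240–350), expressed with a cleavable His6-Gβ1 tag, purified by Ni2+ affinity, TEV cleavage, a second Ni2+ pass and size exclusion. ITC run at 25°C with protein (250–300 μM) titrated into 20 μM test compound: 25 injections, 250 s spacing, 350 rpm. Protein-into-buffer heats were subtracted.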

wild-type HIF-2α PAS-B [2] = molecular target: T1, wild-type HIF-2α PAS-B; settings: previously measured, ref Key et al. [2009]; cited from earlier work

T1 sequence (Q99814 240-350): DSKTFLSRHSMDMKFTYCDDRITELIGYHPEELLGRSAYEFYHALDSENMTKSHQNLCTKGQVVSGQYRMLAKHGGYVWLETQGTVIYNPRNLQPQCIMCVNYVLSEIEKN

SMILES	Kd (wild-type HIF-2α PAS-B [1])	Kd (wild-type HIF-2α PAS-B [2])
O=[N+]([O-])c1cc(C(F)(F)F)ccc1NCc1ccsc1 [THS-017, 2‐nitro‐N‐[(thiophen‐3‐yl)methyl]‐4‐(trifluoromethyl)aniline]	600 ± 60 nM	590 ± 50 nM
O=[N+]([O-])c1cc(C(F)(F)F)ccc1NCc1ccco1 [THS-020, N‐[(furan‐2‐yl)methyl]‐2‐nitro‐4‐(trifluoromethyl)aniline]	1350 ± 110 nM	1500 ± 700 nM
